{
  "source": "ChEMBL document CHEMBL5724801",
  "about": "“EUbOPEN Chemogenomics Library - Multiplex” (2024)",
  "tested_on": "U2OS",
  "experiment": "Multiplex assay against U2OS",
  "format": "toxicity, cell-based",
  "details": "human",
  "outline": "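Compound was added to live cells that had been stained at seeding with Hoechst33342, BioTracker Green Microtubule Cytoskeleton Dye, MitoTracker Red and Annexin V Alexa Fluor 680, and imaging followed on a CQ1 microscope at 37°C and 5% CO2. CellPathfinder machine-learning gating divided cells into Hoechst high-intensity objects or normal cells, normal cells into healthy, pyknosed or fragmented nuclei, and pyknosed cells into mitotic or apoptotic. Tubulin, mitochondrial-mass and membrane-permeability phenotypes are per cents of healthy-nucleus cells.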",
  "key": {"[1]": {"details": "12 h, 1 µM, compound concentration 1 uM"}, "[2]": {"details": "12 h, 10 µM, compound concentration 10 uM"}, "[3]": {"details": "24 h, 1 µM, compound concentration 1 uM"}, "[4]": {"details": "24 h, 10 µM, compound concentration 10 uM"}, "[5]": {"details": "48 h, 1 µM, compound concentration 1 uM"}, "[6]": {"details": "48 h, 10 µM, compound concentration 10 uM"}},
  "note": "“And” between values parts separate entries of the source, which are not always exact repeats. Equal values may be shown once.",
  "data": [
    {"molecule": "CN1[C@@H](CC(=O)c2ccccc2)CCC[C@H]1C[C@H](O)c1ccccc1.Cl", "note": "[LOBELINE HYDROCHLORIDE]", "values": [
      {"measurement": "Population Apoptotic (%)", "setting": "[1]", "result": "43.24% and 34.78%"},
      {"measurement": "Population Fragmented Nuclei (%)", "setting": "[1]", "result": "1.42% and 2.51%"},
      {"measurement": "Population Healthy Nuclei (%)", "setting": "[1]", "result": "88.07% and 85.93%"},
      {"measurement": "Population Hoechst High Intensity Objects (%)", "setting": "[1]", "result": 0, "unit": "%"},
      {"measurement": "Population Membrane Permeable-Phenotype (%)", "setting": "[1]", "result": "0.97% and 2.34%"},
      {"measurement": "Population Mitochondria Different-Phenotype (%)", "setting": "[1]", "result": "0% and 6.43%"},
      {"measurement": "Population Mitotic Cells (%)", "setting": "[1]", "result": "56.76% and 65.22%"},
      {"measurement": "Population Normal (%)", "setting": "[1]", "result": 100, "unit": "%"},
      {"measurement": "Population Pyknosed Nuclei (%)", "setting": "[1]", "result": "10.51% and 11.56%"},
      {"measurement": "Population Tubulin-Different-Phenotype (%)", "setting": "[1]", "result": "0.65% and 0.58%"},
      {"measurement": "Total Cell Count", "setting": "[1]", "result": "352 and 199"},
      {"measurement": "Population Apoptotic (%)", "setting": "[2]", "result": "42.42% and 20%"},
      {"measurement": "Population Fragmented Nuclei (%)", "setting": "[2]", "result": "1.15% and 1.84%"},
      {"measurement": "Population Healthy Nuclei (%)", "setting": "[2]", "result": "91.26% and 82.82%"},
      {"measurement": "Population Hoechst High Intensity Objects (%)", "setting": "[2]", "result": 0, "unit": "%"},
      {"measurement": "Population Membrane Permeable-Phenotype (%)", "setting": "[2]", "result": "1.76% and 8.15%"},
      {"measurement": "Population Mitotic Cells (%)", "setting": "[2]", "result": "57.58% and 80%"},
      {"measurement": "Population Normal (%)", "setting": "[2]", "result": 100, "unit": "%"},
      {"measurement": "Population Pyknosed Nuclei (%)", "setting": "[2]", "result": "7.59% and 15.34%"},
      {"measurement": "Population Tubulin-Different-Phenotype (%)", "setting": "[2]", "result": "4.03% and 5.19%"},
      {"measurement": "Total Cell Count", "setting": "[2]", "result": "435 and 163"},
      {"measurement": "Population Apoptotic (%)", "setting": "[3]", "result": "44.64% and 46.88%"},
      {"measurement": "Population Fragmented Nuclei (%)", "setting": "[3]", "result": "0.81% and 1.97%"},
      {"measurement": "Population Healthy Nuclei (%)", "setting": "[3]", "result": "87.88% and 85.43%"},
      {"measurement": "Population Hoechst High Intensity Objects (%)", "setting": "[3]", "result": 0, "unit": "%"},
      {"measurement": "Population Membrane Permeable-Phenotype (%)", "setting": "[3]", "result": "0.46% and 2.76%"},
      {"measurement": "Population Mitochondria Different-Phenotype (%)", "setting": "[3]", "result": "0% and 6.91%"},
      {"measurement": "Population Mitotic Cells (%)", "setting": "[3]", "result": "55.36% and 53.12%"},
      {"measurement": "Population Normal (%)", "setting": "[3]", "result": 100, "unit": "%"},
      {"measurement": "Population Pyknosed Nuclei (%)", "setting": "[3]", "result": "11.31% and 12.6%"},
      {"measurement": "Population Tubulin-Different-Phenotype (%)", "setting": "[3]", "result": "0.69% and 0.92%"},
      {"measurement": "Total Cell Count", "setting": "[3]", "result": "495 and 254"},
      {"measurement": "Population Apoptotic (%)", "setting": "[4]", "result": "28.79% and 39.39%"},
      {"measurement": "Population Fragmented Nuclei (%)", "setting": "[4]", "result": "0.84% and 0.51%"},
      {"measurement": "Population Healthy Nuclei (%)", "setting": "[4]", "result": "88.01% and 82.74%"},
      {"measurement": "Population Hoechst High Intensity Objects (%)", "setting": "[4]", "result": 0, "unit": "%"},
      {"measurement": "Population Membrane Permeable-Phenotype (%)", "setting": "[4]", "result": "0.96% and 1.23%"},
      {"measurement": "Population Mitotic Cells (%)", "setting": "[4]", "result": "71.21% and 60.61%"},
      {"measurement": "Population Normal (%)", "setting": "[4]", "result": 100, "unit": "%"},
      {"measurement": "Population Pyknosed Nuclei (%)", "setting": "[4]", "result": "11.15% and 16.75%"},
      {"measurement": "Population Tubulin-Different-Phenotype (%)", "setting": "[4]", "result": "2.11% and 2.45%"},
      {"measurement": "Population Apoptotic (%)", "setting": "[5]", "result": "42.67% and 32.61%"},
      {"measurement": "Population Fragmented Nuclei (%)", "setting": "[5]", "result": "2.46% and 2.85%"},
      {"measurement": "Population Healthy Nuclei (%)", "setting": "[5]", "result": "89.17% and 86.22%"},
      {"measurement": "Population Hoechst High Intensity Objects (%)", "setting": "[5]", "result": 0, "unit": "%"},
      {"measurement": "Population Membrane Permeable-Phenotype (%)", "setting": "[5]", "result": "0.75% and 0.83%"},
      {"measurement": "Population Mitochondria Different-Phenotype (%)", "setting": "[5]", "result": "0.13% and 5.79%"},
      {"measurement": "Population Mitotic Cells (%)", "setting": "[5]", "result": "57.33% and 67.39%"},
      {"measurement": "Population Normal (%)", "setting": "[5]", "result": 100, "unit": "%"},
      {"measurement": "Population Pyknosed Nuclei (%)", "setting": "[5]", "result": "8.37% and 10.93%"},
      {"measurement": "Population Tubulin-Different-Phenotype (%)", "setting": "[5]", "result": "1.25% and 0.55%"},
      {"measurement": "Total Cell Count", "setting": "[5]", "result": "896 and 421"},
      {"measurement": "Population Apoptotic (%)", "setting": "[6]", "result": "41.41% and 48.72%"},
      {"measurement": "Population Fragmented Nuclei (%)", "setting": "[6]", "result": "1.94% and 1.9%"},
      {"measurement": "Population Healthy Nuclei (%)", "setting": "[6]", "result": "88.91% and 85.76%"},
      {"measurement": "Population Hoechst High Intensity Objects (%)", "setting": "[6]", "result": 0, "unit": "%"},
      {"measurement": "Population Membrane Permeable-Phenotype (%)", "setting": "[6]", "result": "1.66% and 1.85%"},
      {"measurement": "Population Mitochondria Different-Phenotype (%)", "setting": "[6]", "result": "0.31% and 8.86%"},
      {"measurement": "Population Mitotic Cells (%)", "setting": "[6]", "result": "58.59% and 51.28%"},
      {"measurement": "Population Normal (%)", "setting": "[6]", "result": 100, "unit": "%"},
      {"measurement": "Population Pyknosed Nuclei (%)", "setting": "[6]", "result": "9.15% and 12.34%"},
      {"measurement": "Population Tubulin-Different-Phenotype (%)", "setting": "[6]", "result": "1.77% and 2.21%"}
    ]}
  ]
}
